Laboratory results reported in ChEMBL document CHEMBL4673212, “Investigation of synergistic antimicrobial effects of the drug combinations of meropenem and 1,2-benzisoselenazol-3(2H)-one derivatives on carbapenem-resistant Enterobacteriaceae producing NDM-1” (Eur J Med Chem, 2018).
Values after ≈ are worked out from the molar mass of the structure shown.

Key:
Escherichia coli [1] = experiment: Potentiation of meropenem-induced antibacterial activity against Escherichia coli TG1 transformed with IncX3 plasmid expressing blaNDM-1 assessed as bacterial growth inhibition by measuring meropenem MIC incubated for overnight by CLSI protocol based assay; type: functional; conditions: time 12 hrs
Escherichia coli [2] = experiment: Synergistic antibacterial activity against Escherichia coli TG1 transformed with IncX3 plasmid expressing blaNDM-1 assessed as ratio of negative logarithm of fractional inhibitory concentration index to non-hydrogen atom in presence of meropenem incubated for overnight by CLSI protocol based assay; type: functional; conditions: time 12 hrs
In short: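 In E. coli TG1 carrying the IncX3 blaNDM-1 plasmid, the FIC index was taken from overnight CLSI-based MICs of compound, meropenem and their 1:1 mass mixture, read by eye. Synergistic efficiency = −ln(FIC index) divided by the number of non-hydrogen atoms. At least triplicate assays.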

Escherichia coli [3] = experiment: Synergistic antibacterial activity against Escherichia coli TG1 transformed with IncX3 plasmid expressing blaNDM-1 assessed as fractional inhibitory concentration index in presence of meropenem incubated for overnight by CLSI protocol based assay; type: functional; conditions: time 12 hrs
In short: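 FIC index from MICs of compound alone, meropenem alone, and the 1:1 (mass) compound–meropenem combination, read by eye after overnight incubation in a CLSI-based assay. FIC index = MICcombo/MICcpd + MICcombo/MICMem. FIC index ≤0.5 counted as synergy. At least triplicate assays. Clinical NDM-1 isolates for 17-39; E. coli TG1 carrying the IncX3 blaNDM-1 plasmid for 15.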

[4] = Growth inhibition of Escherichia coli TG1 transformed with IncX3 plasmid expressing blaNDM-1 incubated for overnight by CLSI protocol based assay; conditions: 12 h
[5] = Competitive inhibition of recombinant bacterial His6-tagged TEV protease site linked NDM-1 (32 to […] residues) expressed in Escherichia coli BL21 (DE3); set-up: species or system Bacteria
[6] = Inhibition of recombinant bacterial NDM-1 by fluorogenic assay; set-up: species or system Bacteria
[7] = Covalent inhibition of bacterial NDM-1; set-up: species or system Bacteria
[8] = Inhibition of bacterial VIM-1; set-up: species or system Bacteria

Structure (SMILES)	MIC (Escherichia coli [1]) [mg/L]	Ratio (Escherichia coli [2])	fractional inhibitory concentration index (FICI) (Escherichia coli [3])	MIC [4]	IC50 [5] [µM]	IC50 [6] [µM]	Ki [7] [µM]	IC50 [8] [µM]
O=c1c2ccccc2[se]n1C1CCCCC1	8	0.087	0.25	64 mg/L (≈ 228 µM)				
O=C(NCCn1[se]c2ccccc2c1=O)OCc1ccccc1	16	0.043	0.375	>= 128 ug ml-1				
O=C(O)[C@H]1CCCCN1C(=O)C(CS)Cc1ccccc1 (mixture of isomers)					0.7			
O=c1c2ccccc2[se]n1Cc1ccccc1	8	0.058	0.375	32 mg/L (≈ 111 µM)				
O=c1c2ccccc2[se]n1-c1ccc(CO)cc1	16	0.054	0.375	>= 128 ug ml-1				
O=C1N[Se]c2ccccc2C(=O)N1	8	0.107	0.25	64 mg/L (≈ 265 µM)				
CN(C)CCn1[se]c2ccccc2c1=O	16	0.065	0.375	>= 128 ug ml-1				
CC(C)(C)CC(=O)NCCn1[se]c2ccccc2c1=O	8	0.084	0.188	>= 128 ug ml-1				
O=c1c2ccccc2[se]n1CCNCc1ccccc1	8	0.084	0.188	>= 128 ug ml-1				
C[C@@H](O)[C@H]1C(=O)N2C(C(=O)O)=C(S[C@@H]3CN[C@H](C(=O)N(C)C)C3)[C@H](C)[C@H]12 [MEROPENEM]				64 mg/L (≈ 167 µM)				
O=c1c2ccccc2[se]n1CCN1CCCCC1	16	0.054	0.375	>= 128 ug ml-1				
O=c1c2ccccc2[se]n1S(=O)(=O)c1ccc(Cl)cc1	16	0.049	0.375	>= 128 ug ml-1				
O=C(NCCn1[se]c2ccccc2c1=O)c1ccccc1	16	0.047	0.375	>= 128 ug ml-1				
NCCNCc1ccc(C(=O)N[C@H]2Cc3cccc(C(=O)O)c3O[B-]2(O)O)cc1						0.004		
CCN(CC)CCn1[se]c2ccccc2c1=O	16	0.041	0.5	64 mg/L (≈ 215 µM)				
O=c1c2ccccc2[se]n1-c1ccc(Cl)cc1	4	0.139	0.094	>= 128 ug ml-1				
O=c1c2ccccc2[se]n1Cc1cccc(N2CCCCC2)c1	16	0.043	0.375	>= 128 ug ml-1				
CCCC[n+]1ccn(CCCn2[se]c3ccccc3c2=O)c1	8	0.076	0.188	>= 128 ug ml-1				
CC(C)(CC(=O)NCCn1[se]c2ccccc2c1=O)C(F)(F)F	8	0.073	0.188	>= 128 ug ml-1				
C#CCn1[se]c2ccccc2c1=O	8	0.107	0.25	64 mg/L (≈ 271 µM)				
O=c1c2ccccc2[se]n1CCN1CCOCC1	16	0.039	0.5	64 mg/L (≈ 206 µM)				
O=c1c2ccccc2[se]n1-c1ccncc1	32	0.018	0.75	>= 128 ug ml-1				
Cl.NCCCn1[se]c2ccccc2c1=O	2	0.091	0.281	8 mg/L				
O=c1c2ccccc2[se]n1CCCn1ccnc1	16	0.054	0.375	>= 128 ug ml-1				
CC(C)(C)OC(=O)NCCCn1[se]c2ccccc2c1=O	8	0.08	0.188	>= 128 ug ml-1				

Structure (SMILES)	MIC (Escherichia coli [1]) [mg/L]	Ratio (Escherichia coli [2])	fractional inhibitory concentration index (FICI) (Escherichia coli [3])	MIC [4]	IC50 [5] [µM]	IC50 [6] [µM]	Ki [7] [µM]	IC50 [8] [µM]
N[C@@H](C(=O)N[C@@H]1C(=O)N2C(C(=O)O)=C(Cl)CS[C@H]12)c1ccccc1 [CEFACLOR ANHYDROUS]							2300	
Cl.NCCn1[se]c2ccccc2c1=O	4	-0.005	1.063	4 mg/L				
CCN(CC)CCCC(C)n1[se]c2ccccc2c1=O (stereo not given)	8	0.084	0.188	>= 128 ug ml-1				
O=C1CC[Se]N1c1ccccc1	32	0.024	0.75	>= 128 ug ml-1				
CCN1CCC[C@@H]1Cn1[se]c2ccccc2c1=O	16	0.039	0.5	64 mg/L (≈ 207 µM)				
O=c1c2ccccc2[se]n1Cc1cccc(-c2ccccc2)c1	16	0.043	0.375	>= 128 ug ml-1				
COc1ccc(-n2[se]c3ccccc3c2=O)cc1	16	0.054	0.375	>= 128 ug ml-1				
O=C(NCCn1[se]c2ccccc2c1=O)c1ccc(F)cc1F	32	0.013	0.75	>= 128 ug ml-1				
COc1ccc(Cn2[se]c3ccccc3c2=O)cc1	8	0.088	0.188	>= 128 ug ml-1				
O=C(O)c1cccc(-n2[se]c3ccccc3c2=O)c1	8	0.052	0.375	32 mg/L (≈ 101 µM)				
O=C(O)Cn1[se]c2ccccc2c1=O	2	0.091	0.281	8 mg/L (≈ 31.2 µM)				
Cc1ccc(C(=O)NCCn2[se]c3ccccc3c2=O)cc1	8	0.076	0.188	>= 128 ug ml-1				
CC1CN(CCn2[se]c3ccccc3c2=O)CC(C)O1 (stereo not given)	16	0.049	0.375	>= 128 ug ml-1				
O=C(O)c1ccc(-n2[se]c3ccccc3c2=O)cc1	4	0.109	0.125	64 mg/L (≈ 201 µM)				
O=c1c2ccccc2[se]n1CCO	16	0.022	0.75	32 mg/L (≈ 132 µM)				
O=C(NCCn1[se]c2ccccc2c1=O)c1cccs1	8	0.084	0.188	>= 128 ug ml-1				
O=c1c2ccccc2[se]n1CCC1CCOCC1	8	0.084	0.188	>= 128 ug ml-1				
COP(=O)(NCCn1[se]c2ccccc2c1=O)OC	8	0.084	0.188	>= 128 ug ml-1				
COc1cccc(C(=O)n2[se]c3ccccc3c2=O)c1	8	0.084	0.188	>= 128 ug ml-1				
CCN1CCC[C@H]1Cn1[se]c2ccccc2c1=O	16	0.039	0.5	64 mg/L (≈ 207 µM)				
C[C@H](C(=O)N[C@H](C)C(=O)O)n1[se]c2ccccc2c1=O	16	0.049	0.375	>= 128 ug ml-1				
CC(C)(OC(=O)NCCCn1[se]c2ccccc2c1=O)C(F)(F)F	8	0.07	0.188	>= 128 ug ml-1				
CC(C)c1ccc(-n2[se]c3ccccc3c2=O)cc1	16	0.052	0.375	>= 128 ug ml-1				
COc1ccc(-n2[se]c3ccccc3c2=O)cc1Cl	32	0.015	0.75	>= 128 ug ml-1				
O=C(O)[C@@H]1SC[C@H]2CS[C@H](CS)N21								23
